Publication PMC8136437 (ACS chemical biology, 2020)

Assays:
HCK-T338M = HCK-T338M (Homo sapiens, UniProt P08631, T333M); assay: HCK activation loop autophosphorylation; type: cell-based
Summary of the method: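 Transfected human 293T cells expressing the mutant kinase were treated with the test compound at 0, 100 or 1000 nM, with DMSO as the no-inhibitor control. HCK was immunoprecipitated and immunoblotted for pY416 and total HCK, then detected with infrared-dye secondary antibodies. The pY416/HCK signal ratio was normalized to DMSO; mean ± SE of two independent experiments.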

[1] = system: Philadelphia chromosome-positive CML cells; conditions: at concentrations that did not directly inhibit BCR-ABL; cited from earlier work
HCK-T338H [2] = biological target: T1, HCK-T338H (Homo sapiens, UniProt P08631, T333H); assay: HCK activation loop autophosphorylation; type: cell-based
Summary of the method: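 GM-CSF-dependent TF-1 cells were made cytokine-independent by retroviral FLT3-ITD, then retrovirally transduced with mutant HCK. For kinase activity, cells were exposed to 0, 30, 100 or 300 nM test compound; HCK was immunoprecipitated and blotted for pY416 and total HCK (3 independent experiments, normalized to DMSO). IC50: Cell Titer-Blue viability across a concentration range, triplicate, DMSO-normalized, nonlinear regression.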

[3] = system: TF-1/FLT3-ITD cells expressing HCK-T338H; assay: Growth inhibition; type: cell-based, human
Summary of the method: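 TF-1 cells made cytokine-independent by retroviral FLT3-ITD transduction, then retrovirally transduced with wild-type or mutant HCK. Each population exposed to a wide range of test compound concentrations; viability read by Cell Titer-Blue. Each point in triplicate, normalized to DMSO (no inhibitor) control, plotted as mean ± SE. IC50 estimated by nonlinear regression fit of concentration-response curves.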

[4] = biological target: kinome panel (HCK, other SRC-family members, FLT3 and other Class III receptor tyrosine kinases); conditions: KINOMEscan; cited from earlier work
[5] = system: Rat-2 cells expressing HCK-YF; assay: Soft-agar colony-forming assay, Rat-2 fibroblasts transformed with HCK-YF; type: cell-based; conditions: 1 μM A-419259, soft agar, two weeks
Summary of the method: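 Rat-2 fibroblasts infected with 293T-produced retroviruses carrying the HCK-YF codon mutagenesis library, then G-418 selected. Cells plated in soft agar (semi-solid medium) with test compound at 1.0 μM, 5,000 cells per plate, selected two weeks. Picked colonies expanded in 2D without inhibitor, then re-assayed with test compound or DMSO carrier in triplicate. Colonies Wright-Giemsa stained and counted; mean ± SE.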

[6] = system: Rat-2 resistant clone 5-1 (HCK-YF mutant library); type: cell-based; conditions: resistant clone 5-1, 1 μM A-419259 vs DMSO
HCK-T338H [7] = biological target: T1, HCK-T338H; assay: HCK activation loop autophosphorylation; type: cell-based; conditions: 293T cells, 100 and 1,000 nM A-419259
[8] = system: AML patient-derived xenografts; conditions: oral administration; cited from earlier work

T1 sequence (P08631 22-526 T333H): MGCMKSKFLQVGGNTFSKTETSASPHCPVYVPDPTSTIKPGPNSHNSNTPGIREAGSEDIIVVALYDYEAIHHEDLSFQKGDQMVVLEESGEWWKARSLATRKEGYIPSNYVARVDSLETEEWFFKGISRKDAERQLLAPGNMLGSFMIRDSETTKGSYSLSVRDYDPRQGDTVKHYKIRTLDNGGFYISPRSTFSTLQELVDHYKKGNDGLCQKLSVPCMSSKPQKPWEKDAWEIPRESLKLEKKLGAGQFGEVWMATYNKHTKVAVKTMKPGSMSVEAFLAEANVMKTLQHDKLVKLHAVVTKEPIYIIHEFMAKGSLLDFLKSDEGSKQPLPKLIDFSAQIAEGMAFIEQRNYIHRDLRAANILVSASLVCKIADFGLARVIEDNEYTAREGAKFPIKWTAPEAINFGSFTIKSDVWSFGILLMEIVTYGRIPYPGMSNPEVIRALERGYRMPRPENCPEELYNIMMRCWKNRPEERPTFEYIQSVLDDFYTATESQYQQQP
HCK-T338M, sequence (P08631 22-526 T333M): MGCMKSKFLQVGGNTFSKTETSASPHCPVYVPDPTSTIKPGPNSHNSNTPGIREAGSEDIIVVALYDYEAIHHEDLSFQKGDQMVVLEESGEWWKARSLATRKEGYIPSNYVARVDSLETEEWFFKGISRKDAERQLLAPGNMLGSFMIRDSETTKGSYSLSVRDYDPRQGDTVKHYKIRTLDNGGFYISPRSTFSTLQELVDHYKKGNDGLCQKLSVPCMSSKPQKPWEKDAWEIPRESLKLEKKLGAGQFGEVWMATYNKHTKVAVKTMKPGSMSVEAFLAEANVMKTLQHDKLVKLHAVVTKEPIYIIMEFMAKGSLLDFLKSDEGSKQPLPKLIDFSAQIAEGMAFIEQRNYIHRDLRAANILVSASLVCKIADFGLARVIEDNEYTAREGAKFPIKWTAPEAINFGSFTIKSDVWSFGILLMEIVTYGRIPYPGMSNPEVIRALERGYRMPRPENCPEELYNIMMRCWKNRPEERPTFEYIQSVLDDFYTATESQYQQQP

resistance of HCK-T338M autophosphorylation to A-419259 (HCK-T338M; 293T cells, 100 nM A-419259): complete resistance
resistance of HCK-T338M autophosphorylation to A-419259 (HCK-T338M; 293T cells, 1,000 nM A-419259): partial resistance
Tyr416 phosphorylation of HCK-T338H in the presence of A-419259 (HCK-T338H [2]; TF-1/FLT3-ITD cells, concentrations up to 100 nM): remained phosphorylated on Tyr416
IC50 (HCK-T338H [2]; read-out: IC50, kinase inhibition, TF-1/FLT3-ITD cells expressing HCK-T338H): ~100 nM
SMILES: CN1CCN(C2CCC(n3cc(-c4ccc(Oc5ccccc5)cc4)c4c(N)ncnc43)CC2)CC1 (stereo not shown) [A-419259]
growth arrest and apoptosis of CML cells [1]: induced growth arrest and apoptosis
sensitivity of TF-1/FLT3-ITD cells to growth inhibition ([3]; HCK-T338H expression vs wild-type HCK): reduced sensitivity
shift in the IC50 for growth suppression ([3]; HCK-T338H vs wild-type HCK in TF-1/FLT3-ITD cells): 2 fold
IC50 ([3]; read-out: IC50, growth suppression, TF-1/FLT3-ITD cells expressing HCK-T338H): ~100 nM
kinase specificity profile [4]: remarkably narrow specificity profile
colony formation by control cells expressing HCK-YF [5]: completely blocked colony formation
colony formation in the presence vs absence of A-419259 [6]: equal numbers of colonies in the presence or absence of A-419259
activation loop phosphorylation (pY416) of HCK-T338H (HCK-T338H [7]): no change in activation loop phosphorylation
activity in mice bearing AML patient-derived xenografts [8]: potent activity
